From ChEMBL document CHEMBL1140975, “Synthesis and antimalarial activity of carbamate and amide derivatives of 4-anilinoquinoline” (Eur J Med Chem, 2008)
The source made the active and inactive calls. The calls are words filed in the database; no cut-off is given here.

Experiments:
[1] = Cytotoxicity against human MRC5 cells after 7 days by MTT assay; type: cell-based
Outline: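 MRC-5 human embryonic lung cells were seeded at 5000 per well and washed after 24 h. Two-fold drug dilutions were added in RPMI + 5% FCS, with final DMSO below 0.5%. Plates were held at 37 °C in 5% CO₂ for 7 days. MTT absorbance at 540 nm was compared with untreated controls. CC₅₀ is the concentration causing 50% cytotoxicity.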

Plasmodium berghei [2] = experiment: Antimalarial activity as reduced parasitaemia in Plasmodium berghei ANKA 65 infected Swiss CD1 mice (Mus musculus) at 10 mg/kg/day peroral dose then intraperitoneal dose for 4 days; type: functional; set-up: scale not given: the % may be the effect or the level left; details: route oral
Outline: (§1)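 Female Swiss CD-1 mice (4 weeks old, 20–25 g), three per group, infected intraperitoneally with about 10⁷ P. berghei ANKA 65-parasitized erythrocytes from an infected donor. The first dose was given orally in 100% DMSO at infection, then intraperitoneally on the following 4 days. Infected DMSO-dosed mice served as controls. Read-outs were parasitaemia reduction at day 4 and excess MST, the % prolongation of mean survival time versus controls.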

Plasmodium berghei [3] = experiment: Antimalarial activity as increased mean survival time in Plasmodium berghei ANKA 65 infected Swiss CD1 mice (Mus musculus) at 10 mg/kg peroral dose day 1 with intraperitoneal dose over 4 days; type: functional, organism-based; set-up: dose 10 mg/kg; outline: as §1
Mus musculus = species: Mus musculus; experiment: Toxicity in Plasmodium berghei ANKA 65 infected Swiss CD1 mice (Mus musculus); type: organism-based; details: in vivo
[4] = Selectivity index, ratio of IC50 for human MRC5 cells to IC50 for chloroquine-resistant Plasmodium falciparum FcB1R/Colombia; type: toxicity, cell-based; details: read-out: Ratio CC50/IC50
Outline: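 SI is CC50 on MRC-5 over IC50 against FcB1R. MRC-5 cells were seeded at 5000 per well and treated after 24 h with two-fold dilutions in RPMI + 5% FCS (DMSO <0.5%). Incubation was 7 days at 37 °C, 5% CO2. Read-out was MTT, as % reduction of absorbance at 540 nm versus untreated cultures. CC50 is the concentration giving 50% cytotoxicity.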

Plasmodium falciparum [5] = experiment: Antimalarial activity after 24 hrs against chloroquine-resistant Plasmodium falciparum FcB1R/Colombia by [3H]hypoxanthine uptake; type: functional, organism-based
Outline: (§2)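 Asynchronous P. falciparum cultures on human erythrocytes (1% parasitaemia, 1% final haematocrit) exposed to serial dilutions of drug for 24 h at 37 °C, then [3H]hypoxanthine added for another 24 h. Cells freeze-thawed, harvested onto glass-fibre filters and scintillation counted. Incorporation compared with drug-free control on the same plate. IC50 taken from concentration-response curve, mean ± SD of independent experiments. DMSO ≤0.1%.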

Plasmodium falciparum [6] = experiment: Antimalarial activity against chloroquine-sensitive Plasmodium falciparum THAI/Thailand as [3H]hypoxanthine uptake after 24 hrs by semi-automated micro dilution; type: functional, organism-based; outline: as §2
Plasmodium falciparum [7] = experiment: Antimalarial activity after 24 hrs against chloroquine-resistant Plasmodium falciparum K1/Thailand by [3H]hypoxanthine uptake; type: functional, organism-based; outline: as §2
Plasmodium berghei [8] = experiment: Antimalarial activity as reduced parasitaemia in Plasmodium berghei ANKA 65 infected Swiss CD1 mice (Mus musculus) at 40 mg/kg/day peroral dose then intraperitoneal for 4 days; type: functional; set-up: scale not given: the % may be the effect or the level left; details: route oral; outline: as §1
Plasmodium berghei [9] = experiment: Antimalarial activity as increased MST in Plasmodium berghei ANKA 65 infected Swiss CD1 mice (Mus musculus) at 40 mg/kg peroral dose day 1 followed by intraperitoneal dose for 4 days; type: functional
Outline: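 Female Swiss CD-1 mice, four weeks old, 20-25 g, three per group. Infected ip with about 10^7 P. berghei ANKA 65 parasitized erythrocytes from a donor mouse. Dosed orally at 40 mg/kg in 100% DMSO at infection, then ip for the following 4 days. Controls were infected DMSO-dosed mice. Excess MST is the percent prolongation of mean survival time over controls.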

Structure (SMILES) | CC50 at 168 h [1] | selectivity ratio [4] | IC50 (Plasmodium falciparum [5]) | further results
CCN(CC)CCCC(C)Nc1ccnc2cc(Cl)ccc12 (stereo unspecified) [CHLOROQUINE] | 50000 nM | – | – | Activity (Plasmodium berghei [2]): 100%; Activity (Plasmodium berghei [3]): Active; Activity (Mus musculus): Non-toxic
CCN(CC)CCCCC(=O)OCc1cc(NC(=O)CN2CCCCC2)cc(Nc2ccnc3cc(Cl)ccc23)c1 | – | 89 | – | –
O=C(CN1CCCCC1)Nc1cc(COC(=O)CCN2CCCCC2)cc(Nc2ccnc3cc(Cl)ccc23)c1 | – | 158 | – | –
O=C(CN1CCCCC1)Nc1cc(COC(=O)NCc2ccccc2)cc(Nc2ccnc3cc(Cl)ccc23)c1 | > 12500 nM | > 347 | 36 nM | –
O=C(CN1CCCCC1)Nc1cc(Nc2ccnc3cc(Cl)ccc23)cc(C(=O)NCCN2CCOCC2)c1 | > 32000 nM | > 546 | 58.6 nM | –
CN1CCN(CCCNC(=O)OCc2cc(NC(=O)CN3CCCCC3)cc(Nc3ccnc4cc(Cl)ccc34)c2)CC1 | 6300 nM | – | – | –
CN(C)CCNC(=O)OCc1cc(NC(=O)CN2CCCCC2)cc(Nc2ccnc3cc(Cl)ccc23)c1 | 3100 nM | 304 | 10.2 nM | –
O=C(CN1CCCCC1)Nc1cc(COC(=O)CCCCCN2CCCCC2)cc(Nc2ccnc3cc(Cl)ccc23)c1 | – | 456 | – | –
O=C(CN1CCCCC1)Nc1cc(Nc2ccnc3cc(Cl)ccc23)cc(C(=O)N2CCOCC2)c1 | > 32000 nM | > 298 | 108 nM | –
CN1CCN(C(=O)c2cc(NC(=O)CN3CCCCC3)cc(Nc3ccnc4cc(Cl)ccc34)c2)CC1 | 16000 nM | 833 | 19.2 nM | IC50 (Plasmodium falciparum [6]): 38.4 nM; IC50 (Plasmodium falciparum [7]): 51.2 nM; Activity (Plasmodium berghei [8]): 99.96%; Activity (Plasmodium berghei [9]; route oral): 150%; Activity (Mus musculus): Non-toxic
O=C(CN1CCCCC1)Nc1cc(COC(=O)NCCN2CCOCC2)cc(Nc2ccnc3cc(Cl)ccc23)c1 | > 12500 nM | > 259 | 48.3 nM | IC50 (Plasmodium falciparum [6]): 38.6 nM; IC50 (Plasmodium falciparum [7]): 19.4 nM
CN(C)CCN(C)C(=O)c1cc(NC(=O)CN2CCCCC2)cc(Nc2ccnc3cc(Cl)ccc23)c1 | 16000 nM | 851 | 18.8 nM | –
O=C(CN1CCCCC1)Nc1cc(Nc2ccnc3cc(Cl)ccc23)cc(C(=O)N2CCCCC2)c1 | > 32000 nM | > 112 | 286 nM | –
O=C(CN1CCCCC1)Nc1cc(Nc2ccnc3cc(Cl)ccc23)cc(C(=O)N2CCN(c3ccccc3)CC2)c1 | 16000 nM | 106 | 151 nM | –
O=C(CN1CCCCC1)Nc1cc(COC(=O)NCCN2CCCCC2)cc(Nc2ccnc3cc(Cl)ccc23)c1 | 12500 nM | 1120 | 11.2 nM | IC50 (Plasmodium falciparum [6]): 19.4 nM; IC50 (Plasmodium falciparum [7]): 9.7 nM; Activity (Plasmodium berghei [8]): 100%; Activity (Plasmodium berghei [9]; route oral): 50%; Activity (Mus musculus): Non-toxic
O=C(CN1CCCCC1)Nc1cc(CNCCN2CCCCC2)cc(Nc2ccnc3cc(Cl)ccc23)c1 | – | 648 | 6.6 nM | –

Structure (SMILES) | CC50 at 168 h [1] | selectivity ratio [4] | IC50 (Plasmodium falciparum [5]) | further results
CN(C)CCCNC(=O)c1cc(NC(=O)CN2CCCCC2)cc(Nc2ccnc3cc(Cl)ccc23)c1 | > 32000 nM | > 177 | 181 nM | –
CN(C)CCNCc1cc(NC(=O)CN2CCCCC2)cc(Nc2ccnc3cc(Cl)ccc23)c1 | – | 1150 | – | –
O=C(CN1CCCCC1)Nc1cc(CNCCN2CCOCC2)cc(Nc2ccnc3cc(Cl)ccc23)c1 | – | 406 | 7.9 nM | Activity (Plasmodium berghei [8]): 100%; Activity (Plasmodium berghei [9]): Active; Activity (Mus musculus): Non-toxic
O=C(CN1CCCCC1)Nc1cc(COC(=O)CCCCN2CCCCC2)cc(Nc2ccnc3cc(Cl)ccc23)c1 | – | 806 | – | –
O=C(CN1CCCCC1)Nc1cc(COC(=O)CCCCN2CCOCC2)cc(Nc2ccnc3cc(Cl)ccc23)c1 | – | 887 | – | Activity (Plasmodium berghei [8]): 99.8%; Activity (Plasmodium berghei [9]; route oral): 73%; Activity (Mus musculus): Non-toxic
O=C(CN1CCCCC1)Nc1cc(COC(=O)CN2CCCCC2)cc(Nc2ccnc3cc(Cl)ccc23)c1 | – | 231 | – | –
CCN(CC)Cc1cc(Nc2ccnc3cc(Cl)ccc23)ccc1O.Cl | 12000 nM | 2500 | 4.8 nM | IC50 (Plasmodium falciparum [6]): 4.6 nM; IC50 (Plasmodium falciparum [7]): 9.4 nM; Activity (Plasmodium berghei [2]): 100%; Activity (Plasmodium berghei [3]): Active; Activity (Mus musculus): Non-toxic
O=C(CN1CCCCC1)Nc1cc(CO)cc(Nc2ccnc3cc(Cl)ccc23)c1 | 12500 nM | 281 | – | Activity (Plasmodium berghei [8]): 100%; Activity (Plasmodium berghei [9]; route oral): 110%; Activity (Mus musculus): Non-toxic
CN(C)CCCNCc1cc(NC(=O)CN2CCCCC2)cc(Nc2ccnc3cc(Cl)ccc23)c1 | – | 174 | – | –
CN(C)CCNC(=O)c1cc(NC(=O)CN2CCCCC2)cc(Nc2ccnc3cc(Cl)ccc23)c1 | 15000 nM | 478 | 31.4 nM | –
O=C(CN1CCCCC1)Nc1cc(Nc2ccnc3cc(Cl)ccc23)cc(C(=O)N2CCN(Cc3ccccc3)CC2)c1 | 15000 nM | 296 | 50.6 nM | –
O=C(CN1CCCCC1)Nc1cc(Nc2ccnc3cc(Cl)ccc23)cc(C(=O)O)c1 | > 32000 nM | – | > 1000 nM | –
O=C(CN1CCCCC1)Nc1cc(Nc2ccnc3cc(Cl)ccc23)cc(C(=O)NCCN2CCCC2)c1 | 17000 nM | 1024 | 16.6 nM | –
O=C(CN1CCCCC1)Nc1cc(CNCCN2CCCC2)cc(Nc2ccnc3cc(Cl)ccc23)c1 | – | 182 | – | –
CCN(CC)CCCNC(=O)OCc1cc(NC(=O)CN2CCCCC2)cc(Nc2ccnc3cc(Cl)ccc23)c1 | 6300 nM | 434 | 14.5 nM | –
